Source: the EternaBench riboswitch data

Test system: MS2 coat protein
Assay: apparent Kd, MS2 coat protein; higher = weaker binding; RNA-MaP array; FMN 200 µM where present
Procedure, shortened: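 SNAP-549-labelled MS2 coat protein, doubled from 0.7 or 1.5 nM to 3 µM, was titrated over designs transcribed by stalled E. coli RNA polymerase on Illumina sequencing-chip clusters. Titrations were run without and then with constant ligand in 100 mM Tris-HCl pH 7.5, 80 mM KCl, 4 mM MgCl2, BSA, DTT, yeast tRNA and Tween-20. The apparent Kd is the median of filtered per-cluster fits to green signal normalised to red-channel RNA signal and control-cluster median Fmax.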

[1] = designed as: OFF switch for flavin mononucleotide, no ligand
[2] = ligand present: flavin mononucleotide, designed as: OFF switch for flavin mononucleotide
[3] = designed as: ON switch for flavin mononucleotide, no ligand
[4] = ligand present: flavin mononucleotide, designed as: ON switch for flavin mononucleotide

Row | Sequence | apparent Kd [1] [nM] | apparent Kd [2] [nM] | apparent Kd [3] [nM] | apparent Kd [4] [nM]
1 | UUAAUGUCAGGAUAUCUUAGGUGGGUGCGAAGAUUCAUUUUGGAGAAGGGACAUGAGGAUCACCCAUGUACCUU | 18.7 | 19.5 |  | 
2 | UUAAUGUGAGGAUAUCAGGUGUGCUAGCGUACUGGUACAUCUGAGAAGGCACAUGAGGAUCACCCAUGUUCCUU | 16.4 | 55.3 |  | 
3 | UUAAUUAACAAGAAGGCAUACAUGAGGAUCACCCAUGUUGUACAUGGAUAAUGAGGAUAUUGCUAAUAAUUAUUUUUCUUAAUU | 47.6 | 35.5 |  | 
4 | UUAAUUAAUUAAUUCGUCAAUUACAUGAGGAUCACCCAUGUAUAGGAUAUGCAGUGGAAUACACUGCAGAAGGAUACAAAGACG | 18.3 | 21.4 |  | 
5 | UUAAUUAAUUAAUUGCAGAAUUACAUGAGGAUCACCCAUGUAUAGGAUAUCGUCAGGAAUACUGACGAGAAGGAUACAAACUGC | 17.9 | 20.7 |  | 
6 | UUACAGUGCGGGUAGGAUAUGUAGGGUGGUACAUGAGGAUCACCCAUGUAUCCACCCUUCUACCGGCAGAAGGGCCUGUCACUGC |  |  | 17 | 13.5
7 | UUACCUCAUGAGAAGGACAUGAGGAUCACCCAUGUAGGAUAUCGUGGAAGACUGGUAUUGAAUCUUCGGAUUCAAUACCUGUCU |  |  | 317 | 15.7
8 | UUACGUCCCGUUUACAUGAGGAUCACCCAUGUCGAAAGACAUGAGGAUAUGCUACCUAAUUGGUAGCAGAAGGCAUGGACGUCG |  |  | 306 | 312
9 | UUACUACAUGAGGAUCACCCAUGUCAGGAUAUUGUCUAUACCUUGGAAUACGUGUCGACAAGAAGGGACUAUAU | 21.1 | 24 |  | 
10 | UUACUACAUGAGGAUCACCCAUGUCAGGAUAUUGUCUAUACUUUGGAAUAUGUGUCGAUAAGAAGGGACUAUAU | 18.9 | 21.5 |  | 
11 | UUACUAUUGGAGAAGGCUCGAUAAUAUAUAAUGGGAGGAUAUCCAACAUGAGGAUCACCCAUGUUUCACCCAUAUGAGGAUCAC | 12.6 | 13.2 |  | 
12 | UUACUCAUGUAAGGAUAUGCAGCCGAAACGGCUGCAGAAGGUACUAAAAUACAUGAGGAUCACCCAUGUCUUUUUAAUAUAGAC |  |  | 151 | 80.1
13 | UUACUCAUGUAAGGAUAUGCAGCUGAAACGGCUGCAGAAGGUACUAUAAUACAUGAGGAUCACCCAUGUAAAAUAAAUAAAGUU |  |  | 24.1 | 14.6
14 | UUAGCGCGAGGAUAUGCGGUUUGUGCUUUGGGCCCUGGCGUACAUGAGGAUCACCCAUGUAGAAGGCGUGUUGU | 24.7 | 24.8 |  | 
15 | UUAUAAAGUGUGAGGAUAUGCUGGUCGAUAGAUCAGCAGAAGGCACAUGAGGAUCACCCAUGUAAUAUAUUUUA | 52.1 | 222 |  | 
16 | UUAUACUGAGAGAAGGUUCAAACUACAUAUUGCAUACAUGAGGAUCACCCAUGUUGGUGAAUAAGAAAGGAUAUUUUACUGUAU | 39.2 | 27.9 |  | 
17 | UUAUCUAUGUAAGGAUAUAGAUGAUAUACGCAUCCGACAUGAGGAUCACCCAUGUUAUAUUUUGUCUAGAAGGUACAUUGUCGG |  |  | 204 | 179
18 | UUAUCUCAUGAGAAGGACAUGAGGAUCACCCAUGUAGGAUAUCAUGGGUCAGUGGAAUUGAAUCUUCGGAUUCAAUUACUCUAC |  |  | 60.6 | 11.5
19 | UUAUGACCGUAAAUAAGGUUGUCGAAGGAUAUUACAGGAGUACGAUCACAUGAGGAUCACCCAUGUAAGAAGGUCGAUACGCUG | 17 | 76.4 |  | 
20 | UUAUUAAGUGUGAGGAUAUGCUGGUCCUUGGAUCAGCAGAAGGCACAUGAGGAUCACCCAUGUACAUUAUUUUA | 35 | 247 |  | 
21 | UUAUUACAUGAGGAUCACCCAUGUUUAGUGGUGACAGGAUAUACGAAAAAAAAAAAAAAAGUAGAAGGGUCUUAUU |  |  | 503 | 742
22 | UUAUUAUAUGUAGGAUAUGCAUAUUGUUGUUAUGCAGAAGGACAUGAGGAUCACCCAUGUAUAUUAUUGUUAUAUAUUAUAUAU | 23.4 | 36.7 |  | 
23 | UUAUUAUAUGUAGGAUAUGCGUAUUAUUGUUAUGCAGAAGGACAUGAGGAUCACCCAUGUAUAUUAUUGUUGUAUAUUAUAUAU | 23.5 | 43 |  | 
